Converted amounts (≈) assume the structure as drawn. The source made the active and inactive calls. The calls are words filed in the database; no cut-off is given here.
Assays:
Escherichia coli K-12 [1] = experiment: Binding affinity to Escherichia coli K-12 70S ribosome Pi complex assessed as inhibition of AcPhe-puromycin synthesis at 5 uM after 2 mins by liquid scintillation counting
Escherichia coli K-12 [2] = experiment: Binding affinity to Escherichia coli K-12 Pi complex of 70S ribosome Pi complex U2609C mutant assessed as blockade of tylosin-induced inhibition of AcPhe-puromycin synthesis at 10 uM after 2 mins by liquid scintillation counting
In short: (§1)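 Pi complexes were formed on ribosomes carrying the A2058G or U2609C mutation (Ac[3H]Phe-tRNA at the P-site of MF-mRNA-programmed 70S; buffer A). Complexes were pre-exposed to antibiotic (final 10 μM) at 37°C for 2 min, then tylosin was added (final 5 μM). They were then reacted with 1 mM puromycin at 37°C for 2 min to measure AcPhe-puromycin formation.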

Escherichia coli [3] = experiment: Antimicrobial activity against Escherichia coli TA531 harboring 23S rRNA A2058G mutant after 15 hrs; format: functional; settings: TA531, 15 h
In short: (§2)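 E. coli TA531 lacking chromosomal rrn alleles and carrying plasmid-borne wild-type, A2058G or U2609C 23S rRNA. Grown overnight in LB with 100 μg/ml ampicillin, diluted and regrown. MIC was the lowest concentration arresting culture growth.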

Nucleic Acid [4] = experiment: Binding affinity to Escherichia coli K-12 70S ribosome 23S rRNA assessed as protection against DMS-induced modification of 23S rRNA […] by primer extension analysis; format: nucleic-acid assay
Nucleic Acid [5] = experiment: Binding affinity to Escherichia coli K-12 70S ribosome 23S rRNA U2609C mutant assessed as protection against DMS-induced modification of 23S rRNA domain V at nucleotides A2058 and A2059 by primer extension analysis
Nucleic Acid [6] = experiment: Binding affinity to Escherichia coli K-12 70S ribosome 23S rRNA assessed as protection against CMCT-induced modification of 23S rRNA […] by primer extension analysis; format: nucleic-acid assay
Bacterial 70S ribosome = experiment: Displacement of [14C]-erythromycin from Escherichia coli K-12 70S ribosome after 10 mins by competitive binding assay
In short: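 Tight-coupled 70S ribosomes (0.20 μM final) in buffer A (20 mM HEPES-KOH pH 7.6, 4.5 mM Mg acetate, 150 mM NH4 acetate, polyamines). [14C]-erythromycin held constant at 0.6 μM (150 dpm/pmol) with increasing unlabeled competitor, 10 min at 37°C. Mixture was diluted in cold buffer and filtered through cellulose nitrate, which was washed twice and counted. KD was derived from a competition binding equation.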

[7] = molecular target: T1, Bacterial 70S ribosome (Bacteria) (UniProt P0A7V0+P60723+P0AG67+P0A7R5+P0A7R9+P0A7S3+P0A7S9+P0AG59+P0ADZ4+P0A7T3+P0AG63+P0A7T7+P0A7U3+P0A7U7+P68679+P0A7V3+P0A7V8+P0A7W1+P02358+P02359+P0A7W7+P0A7X3+P0A7J3+P0A7J7+P0AA10+P0ADY3+P02413+P0ADY7+P0AG44+P0C018+P0A7K6+P0A7L0+P0A7L3+P0AG48+P61175+P0ADZ0+P60624+P68919+P0A7L8+P0A7M2+P0A7M6+P60422+P0AG51+P0A7N1+P0A7M9+P0A7N4+P0A7N9+P0A7P5+P0A7Q1+Q2EEQ2+P0A7Q6+P60438+P62399+P0AG55+P0A7K2); experiment: Inhibition of poly(A)-dependent synthesis of poly(Lys) using Escherichia coli K-12 70S ribosome at 20 uM after 1 hr by liquid scintillation counting
In short: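 Poly(A)-programmed tight-coupled 70S ribosomes (0.5 μM) were preincubated 10 min at 37°C with antibiotic in buffer A. The mix held [3H]lysine (3 nmol, 500 dpm/pmol), bulk E. coli tRNA, 3 mM ATP, 1.5 mM GTP, 5 mM acetyl phosphate and S-100 fraction. Incubated 1 h at 37°C, followed by hot TCA (with 0.25% sodium wolframate) precipitation onto glass fiber filters and scintillation counting.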

Escherichia coli [8] = experiment: Antimicrobial activity against Escherichia coli TA531 harboring 23S rRNA U2609C mutant after 15 hrs; format: functional; settings: TA531, 15 h; in short: as §2
Escherichia coli K-12 [9] = experiment: Binding affinity to Escherichia coli K-12 70S ribosome Pi complex assessed as inhibition of AcPhe-puromycin synthesis at 10 uM after 2 mins by liquid scintillation counting
In short: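 Pi complex: Ac[3H]Phe-tRNA bound at the P-site of MF-mRNA-programmed 70S ribosomes (0.3 μM ribosomes, 2.0 μM mRNA, 0.5 μM tRNA; buffer A, pH 7.6, 4.5 mM Mg2+; 37°C 15 min), free of unbound donor. Reacted with 1 mM puromycin at 37°C for 2 min, with or without 10 μM antibiotic. Duplicates.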

Escherichia coli [10] = experiment: Antimicrobial activity against chromosomal rrn allele deficient-Escherichia coli TA531 after 15 hrs; format: functional; settings: TA531, 15 h; in short: as §2
[11] = molecular target: T1, Bacterial 70S ribosome (Bacteria); experiment: Inhibition of poly(U)-dependent synthesis of poly(Phe) using Escherichia coli K-12 70S ribosome at 20 uM after 30 mins by liquid scintillation counting
Nucleic Acid [12] = experiment: Binding affinity to Escherichia coli K-12 70S ribosome 23S rRNA assessed as enhancement of DMS-induced modification of 23S rRNA domain II at nucleotides A752 by primer extension analysis; format: nucleic-acid assay
In short: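 70S ribosomes (50 pmol) activated 5 min at 37°C in 20 mM HEPES/KOH pH 7.8, 20 mM MgCl2, 300 mM KCl. Antibiotic added in the same buffer for 10 min at 37°C, then cooled on ice. DMS modification followed, then SDS/EDTA buffer, phenol/chloroform extraction and ethanol precipitation of rRNA. Repeated up to four times.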

Nucleic Acid [13] = experiment: Binding affinity to Escherichia coli K-12 70S ribosome 23S rRNA A2062 mutant assessed as protection against DMS-induced modification of 23S rRNA domain II at nucleotides A752 and by primer extension analysis; format: nucleic-acid assay
Escherichia coli K-12 [14] = experiment: Binding affinity to Escherichia coli K-12 70S ribosome Pi complex assessed as dissociation rate constant at 2 uM
Escherichia coli K-12 [15] = experiment: Inhibition of poly(U)-dependent synthesis of poly(Phe) using Escherichia coli K-12 70S ribosome A2058 mutant at 50 uM after 1 hr by liquid scintillation counting
[16] = molecular target: T1, Bacterial 70S ribosome (Bacteria); experiment: Inhibition of Escherichia coli K-12 70S ribosome dependent elongation factor G-dependent translocation
Escherichia coli K-12 [17] = experiment: Binding affinity to Escherichia coli K-12 Pi complex of 70S ribosome Pi complex A2058G mutant assessed as blockade of tylosin-induced inhibition of AcPhe-puromycin synthesis at 10 uM after 2 mins by liquid scintillation counting; in short: as §1
[18] = molecular target: T1, Bacterial 70S ribosome (Bacteria); experiment: Inhibition of Ptase activity of Escherichia coli K-12 70S ribosome
Escherichia coli K-12 [19] = experiment: Inhibition of poly(U)-dependent synthesis of poly(Phe) using Escherichia coli K-12 70S ribosome U2609C mutant at 50 uM after 1 hr by liquid scintillation counting
[20] = molecular target: T1, Bacterial 70S ribosome (Bacteria); experiment: Inhibition of tRNA binding to Escherichia coli K-12 70S ribosome
Nucleic Acid [21] = experiment: Binding affinity to Escherichia coli K-12 70S ribosome 23S rRNA A2062 mutant assessed as enhancement of DMS-induced modification of 23S rRNA domain V at nucleotides A2062 by primer extension analysis; format: nucleic-acid assay

Row | Structure (SMILES) | Activity (Escherichia coli K-12 [2]) | MIC (Escherichia coli [3]) | Activity (Nucleic Acid [4]) | Activity (Nucleic Acid [5]) | Activity (Nucleic Acid [6]) | Kd (Bacterial 70S ribosome) | inhibition [7] | MIC (Escherichia coli [8]) | MIC (Escherichia coli [10]) | inhibition [11] | also measured
1 | CC[C@H]1OC(=O)C[C@@H](O)[C@H](C)[C@@H](O[C@@H]2O[C@H](C)[C@@H](O[C@H]3C[C@@](C)(O)[C@@H](O)[C@H](C)O3)[C@H](N(C)C)[C@H]2O)[C@@H](CC=O)C[C@@H](C)C(=O)/C=C/C(C)=C/[C@@H]1CO[C@@H]1O[C@H](C)[C@@H](O)[C@@H](OC)[C@H]1OC | – | – | – | – | – | – | – | – | – | – | Activity (Escherichia coli K-12 [1]): Active
2 | CC[C@H]1OC(=O)[C@H](C)[C@@H](O[C@H]2C[C@@](C)(OC)[C@@H](O)[C@H](C)O2)[C@H](C)[C@@H](O[C@@H]2O[C@H](C)C[C@H](N(C)C)[C@H]2O)[C@](C)(O)C[C@@H](C)C(=O)[C@H](C)[C@@H](O)[C@]1(C)O [ERYTHROMYCIN] | Active | > 500 µg/mL | inactive | Active | inactive | 0.015 µM | Active | 128 µg/mL (≈ 174 µM) | 128 µg/mL (≈ 174 µM) | inactive | Activity (Escherichia coli K-12 [9]): inactive; Activity (Nucleic Acid [12]): Active
3 | C[C@H]1C(=O)O[C@H](CCNC(=O)Cc2cccc(-c3ccco3)c2)[C@@]2(C)OC(=O)N[C@@H]2[C@@H](C)C(=O)[C@H](C)C[C@@](C)(O)[C@H](O[C@@H]2O[C@H](C)C[C@H](N(C)C)C2O)[C@@H](C)C1=O (stereo partly specified) [KOSAN-1325] | Active | > 250 µg/mL | Active | Active | Active | 0.0075 µM | Active | 8 µg/mL (≈ 10 µM) | 8 µg/mL (≈ 10 µM) | inactive | Activity (Nucleic Acid [13]): Active; Kdiss (Escherichia coli K-12 [14]): 5e-05 s⁻¹; inhibition (Escherichia coli K-12 [15]): inactive; inhibition [16]: inactive; Activity (Escherichia coli K-12 [17]): Active; inhibition [18]: inactive; inhibition (Escherichia coli K-12 [9]): inactive; inhibition (Escherichia coli K-12 [19]): Active; inhibition [20]: inactive; Activity (Nucleic Acid [21]): Active
4 | CC[C@H]1OC(=O)[C@H](C)C(=O)[C@H](C)[C@@H](O[C@@H]2O[C@H](C)C[C@H](N(C)C)[C@H]2O)[C@](C)(OC)C[C@@H](C)C(=O)[C@H](C)[C@H]2N(CCCCn3cnc(-c4cccnc4)c3)C(=O)O[C@]12C [TELITHROMYCIN] | – | > 150 µg/mL | – | – | – | – | – | 64 µg/mL (≈ 78.8 µM) | 16 µg/mL (≈ 19.7 µM) | – | –

Source: ChEMBL document CHEMBL1687727, “Distinct mode of interaction of a novel ketolide antibiotic that displays enhanced antimicrobial activity” (Antimicrob Agents Chemother, 2009)
